Assay [1] relates to Influenza A virus. Put plainly: Antiviral activity against Influenza A virus H5N1 Vietnam/1203/2004H infected in MDCK cells at up to 100 uM. Format: functional, organism-based. The note with it: A/Viet Nam/1203/2004(H5N1).
Assay [2] concerns Influenza B virus. Description: Antiviral activity against Influenza B virus Florida/4/2006 infected in MDCK cells at up to 100 uM. Conditions: B/Florida/4/2006. Type of assay: functional, cell-based.
The test system of assay [3] is MDCK. Put plainly: Cytotoxicity against MDCK cells. Type of assay: cell-based. The note with it: Canis lupus familiaris. An outline of the steps: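 Run in MDCK cells, two uninfected toxicity-control wells per compound concentration alongside the infected wells. Neutral red uptake in these wells is read spectrophotometrically to give an NR IC50. The wells are also examined microscopically against untreated normal cells for enlargement, granularity, rounding, detachment and similar changes. The IC50 from these observations is derived by regression analysis.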

The test system of assay [4] is Influenza A virus. Put plainly: Antiviral activity against Influenza A virus H5N1 Vietnam/1203/2004H infected in MDCK cells. Format: functional, organism-based. Conditions: A/Viet Nam/1203/2004(H5N1).
Assay [5] has as its system Influenza B virus. Put plainly: Antiviral activity against Influenza B virus Florida/4/2006 infected in MDCK cells. Format: functional, cell-based. Conditions: B/Florida/4/2006, MDCK.
Assay [6] deals with Influenza B virus. Put plainly: Antiviral activity against Influenza B virus Florida/4/2006 infected in MDCK cells assessed as reduction of viral yeild. Type of assay: functional. Conditions: B/Florida/4/2006, MDCK.
Assay [7] has as its system Influenza B virus. Description: Antiviral activity against Influenza B virus Florida/4/2006 infected in MDCK cells assessed as increase of neutral red uptake. Format: functional, cell-based. The note with it: B/Florida/4/2006, MDCK. The gist of the method:
(§1)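 Neutral red dye uptake read-out run in MDCK cells. Cells not damaged by virus take up more dye, which is measured on a microplate reader. The EC50 is derived from dye uptake.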

Assay [8] has as its system Influenza A virus. Put plainly: Antiviral activity against Influenza A virus H5N1 Vietnam/1203/2004H infected in MDCK cells assessed as increase of neutral red uptake. Type of assay: functional, organism-based. Conditions: A/Viet Nam/1203/2004(H5N1). An outline of the steps: as §1
Assay [9] in a line: Selectivity index, IC50 for MDCK cells to EC50 for Influenza B virus Florida/4/2006 infected in MDCK cells assessed as reduction of virus-induced cytopathogenicity by confocal microscopic analysis. Format: functional. The gist of the method:
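CPE inhibition in MDCK cells, scored microscopically. At each concentration, two uninfected treated wells are examined for morphology changes against normal control cells: enlargement, granularity, ragged edges, filmy appearance, rounding or detachment. Cytotoxic IC50 is found by regression analysis. SI = IC50/EC50.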

The nature of assay [10]: Selectivity index, IC50 for MDCK cells to EC90 for Influenza B virus Florida/4/2006 infected in MDCK cells assessed as reduction of viral yield. Format: functional. The gist of the method:
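Retest in MDCK cells of compounds active by neutral red, with virus yield reduction measured on the same plate as CPE inhibition. A known active drug is the parallel positive control. EC90 is the concentration lowering virus yield by 1 log10. SI is the ratio of cytotoxic IC50 to EC90.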

For assay [11], the system named is Influenza A virus. Description: Antiviral activity against Influenza A virus H5N1 Vietnam/1203/2004H infected in MDCK cells assessed as reduction of virus-induced cytopathogenicity by confocal microscopic analysis. Format: functional, organism-based. Conditions: A/Viet Nam/1203/2004(H5N1).
Assay [12] relates to Influenza A virus. Put plainly: Antiviral activity against Influenza A virus H5N1 Vietnam/1203/2004H infected in MDCK cells assessed as reduction of viral yeild. Type of assay: functional. Conditions: A/Viet Nam/1203/2004(H5N1).
Assay [13] in a line: Selectivity index, IC50 for MDCK cells to EC50 for Influenza B virus Florida/4/2006 infected in MDCK cells assessed as increase of neutral red uptake. Format: functional. The gist of the method:
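Run in MDCK cells. Antiviral EC50 comes from neutral red uptake, since undamaged cells take up more dye, read on a microplate reader. Cytotoxicity uses neutral red in uninfected, compound-treated toxicity control wells run alongside, read spectrophotometrically to give NR IC50. SI = IC50/EC50.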

Assay [14] has as its system Influenza B virus. Description: Antiviral activity against Influenza B virus Florida/4/2006 infected in MDCK cells assessed as reduction of virus-induced cytopathogenicity by confocal microscopic analysis. Type of assay: functional, cell-based. The note with it: B/Florida/4/2006, MDCK.

Structures are written as SMILES. Converted amounts (≈) assume the structure as drawn. The source made the active and inactive calls. No cut-off for these calls is given here.

Turning to `CC(=O)O[C@@]1(C)[C@@H](COC(=O)c2ccccc2)O[C@H](n2cnc3c(N4CCOCC4)ncnc32)[C@]1(C)F`, the outcome in [1] and in assay [2] was inactive.

Turning to `C[C@]1(O)[C@@H](CO)O[C@H](n2cnc3c(O)ncnc32)[C@]1(C)F`, the outcome in assay [1] and in assay [2] was inactive.

Consider `C[C@]1(F)[C@@H](n2cnc3c(N)ncnc32)O[C@H](CO)[C@@]1(C)O`, for which the outcome in assay [1] and in [2] was inactive.

For `CC(=O)O[C@@]1(C)[C@@H](COC(=O)c2ccccc2)O[C@H](n2cnc3c(Cl)ncnc32)[C@]1(C)F`, the outcome in assay [1] and in assay [2] was inactive.

Take `CN1CCN(c2ncnc3c2ncn3[C@H]2O[C@H](CO)[C@](C)(O)[C@@]2(C)F)CC1`: the result in assay [1] and in assay [2] was inactive.

Consider `CCOc1ncnc2c1ncn2[C@H]1O[C@H](COC(=O)c2ccccc2)[C@](C)(OC(C)=O)[C@@]1(C)F`, for which the result in assay [1] and in [2] was inactive.

For the molecule `C[C@]1(O)[C@@H](CO)O[C@H](n2cnc3c(N4CCOCC4)ncnc32)[C@]1(C)F`, the outcome in assay [1] and in [2] was inactive.

With `CC(=O)O[C@@]1(C)[C@@H](COC(=O)c2ccccc2)O[C@H](n2cnc3c(NC4CC4)ncnc32)[C@]1(C)F`, the outcome in [1] and in assay [2] was inactive.

The molecule `C[C@]1(F)[C@H](n2cnc3c(N)ncnc32)O[C@H](CO)[C@@]1(C)O` gave an IC50 in assay [3] of more than 100 µg/mL. For the same molecule, the EC50 in assay [4] and in assay [5] was more than 100 µg/mL each time.

In assay [3], `CC(=O)O[C@@]1(C)[C@@H](COC(=O)c2ccccc2)O[C@@H](n2cnc3c(N4CCOCC4)ncnc32)[C@]1(C)F` registered an IC50 of more than 100 µg/mL. The EC50 in assay [4] was 24 µg/mL (≈ 46.7 µM); in assay [5], 25 µg/mL (≈ 48.7 µM).

As to `CC(=O)O[C@@]1(C)[C@@H](COC(=O)c2ccccc2)O[C@H](n2cnc3c(NCc4ccco4)ncnc32)[C@]1(C)F`, the outcome in [1] and in assay [2] was inactive.

As for `CC(=O)O[C@@]1(C)[C@@H](COC(=O)c2ccccc2)O[C@H](n2cnc3c(N4CCN(C)CC4)ncnc32)[C@]1(C)F`, the outcome in [1] and in [2] was inactive.

As to `CC(=O)O[C@@]1(C)[C@@H](COC(=O)c2ccccc2)O[C@@H](n2cnc3c(NCc4ccc(F)cc4)ncnc32)[C@]1(C)F`, the midpoint of inhibition in [3], the IC50, lay at 36 µg/mL (≈ 65.3 µM). The concentration giving a half-maximal response (EC50) in [4] was 32 µg/mL (≈ 58 µM); in assay [5], 30 µg/mL (≈ 54.4 µM).

For `C[C@]1(O)[C@@H](CO)O[C@H](n2cnc3c(NC4CCC4)ncnc32)[C@]1(C)F`, the result in [1] and in assay [2] was inactive.

On to `CC(=O)O[C@@]1(C)[C@@H](COC(=O)c2ccccc2)O[C@@H](n2cnc3c(N4CCN(C)CC4)ncnc32)[C@]1(C)F`, for which, in assay [3], the IC50 was more than 100 µg/mL. The figures for the 50% effective concentration (EC50) in assay [4] and in assay [5] were more than 100 µg/mL and 42 µg/mL (≈ 79.8 µM), respectively.

For the molecule `CCOc1ncnc2c1ncn2[C@H]1O[C@H](CO)[C@](C)(O)[C@@]1(C)F`, the outcome in [1] and in assay [2] was inactive.

In the case of `CC(=O)O[C@]1(C)[C@@H](COC(=O)c2ccccc2)O[C@H](n2cnc3c(Cl)ncnc32)[C@]1(C)F`, the outcome in assay [1] and in [2] was inactive.

Consider `C[C@]1(O)[C@@H](CO)O[C@H](n2cnc3c(NC4CC4)ncnc32)[C@]1(C)F`, for which the result in assay [1] and in assay [2] was inactive.

Molecule `CCOc1ncnc2c1ncn2[C@@H]1O[C@H](COC(=O)c2ccccc2)[C@](C)(OC(C)=O)[C@@]1(C)F` came in with an IC50 in [3] of more than 100 µg/mL. For the same molecule, the EC50 in assay [4] was 48 µg/mL (≈ 102 µM); in assay [5], more than 100 µg/mL.

With `CC(=O)O[C@@]1(C)[C@@H](COC(=O)c2ccccc2)O[C@@H](n2cnc3c(NCC4CC4)ncnc32)[C@]1(C)F`, the half-maximal inhibitory concentration (IC50) in [3] is more than 100 µg/mL. Further, the concentration giving a half-maximal response (EC50) in assay [4] amounted to 32 µg/mL (≈ 64.3 µM); in assay [5], 17 µg/mL (≈ 34.2 µM).

Consider `CC(=O)O[C@@]1(C)[C@@H](COC(=O)c2ccccc2)O[C@H](n2cnc3c(O)ncnc32)[C@]1(C)F`, for which the result in assay [1] and in [2] was inactive.

For the molecule `CC(=O)O[C@@]1(C)[C@@H](COC(=O)c2ccccc2)O[C@H](n2cnc3c(NCc4ccc(F)cc4)ncnc32)[C@]1(C)F`, the result in [1] and in assay [2] was inactive.

In turn, `CC(=O)O[C@@]1(C)[C@@H](COC(=O)c2ccccc2)O[C@@H](n2cnc3c(NCc4ccco4)ncnc32)[C@]1(C)F` yielded an IC50 in assay [3] of more than 100 µg/mL. The figures for the EC50 in assay [4] and in assay [5] were 31 µg/mL (≈ 59.2 µM) and 32 µg/mL (≈ 61.1 µM), respectively.

As for `C[C@]1(O)[C@@H](CO)O[C@H](n2cnc3c(NCc4ccco4)ncnc32)[C@]1(C)F`, the result in assay [1] and in assay [2] was inactive.

As for `CC(=O)O[C@@]1(C)[C@@H](COC(=O)c2ccccc2)O[C@@H](n2cnc3c(O)ncnc32)[C@]1(C)F`, in assay [3], the IC50 is more than 100 µg/mL. Moreover, the EC50 stood at 33 µg/mL (≈ 74.3 µM) in [4] and 65 µg/mL (≈ 146 µM) in assay [5].

As for `C[C@]1(O)[C@@H](CO)O[C@H](n2cnc3c(NCC4CC4)ncnc32)[C@]1(C)F`, the result in assay [1] and in assay [2] was inactive.

As to `CC(=O)O[C@]1(C)[C@@H](COC(=O)c2ccccc2)O[C@@H](n2cnc3c(Cl)ncnc32)[C@]1(C)F`, in assay [3], the IC50 is more than 100 µg/mL. Also, the EC50 in assay [4] and in assay [5] was more than 100 µg/mL throughout.

`CC(=O)O[C@@]1(C)[C@@H](COC(=O)c2ccccc2)O[C@H](n2cnc3c(NCC4CC4)ncnc32)[C@]1(C)F`: the outcome in [1] and in [2] was inactive.

Regarding `CC(=O)O[C@@]1(C)[C@@H](COC(=O)c2ccccc2)O[C@@H](n2cnc3c(Cl)ncnc32)[C@]1(C)F`, the 90% effect concentration (EC90) is 6.3 µg/mL (≈ 13.6 µM) in [6] and 4.4 µg/mL (≈ 9.51 µM) in assay [12]. Further, the concentration giving a half-maximal response (EC50) in assay [7] was 1.2 µg/mL (≈ 2.59 µM); in [8], 1.76 µg/mL (≈ 3.8 µM); in assay [4] it was 7.1 µg/mL (≈ 15.3 µM); in assay [5], 3.7 µg/mL (≈ 7.99 µM); in [11], 1.26 µg/mL (≈ 2.72 µM); in [14] it was 1.2 µg/mL (≈ 2.59 µM). Moreover, the IC50 in assay [3] was found to be 18 µg/mL (≈ 38.9 µM). For the same molecule, the “Ratio IC50/EC50” value in [9] was 15; in [10] it was 2.9; in [13], 15.

Turning to `CC(=O)O[C@@]1(C)[C@@H](COC(=O)c2ccccc2)O[C@@H](n2cnc3c(NC4CCC4)ncnc32)[C@]1(C)F`, the half-inhibitory concentration (IC50) in [3] is more than 100 µg/mL. For the same molecule, the EC50 in assay [4] worked out at 23 µg/mL (≈ 46.2 µM); in assay [5] it was 27 µg/mL (≈ 54.3 µM).

With `C[C@]1(O)[C@@H](CO)O[C@H](n2cnc3c(NCc4ccc(F)cc4)ncnc32)[C@]1(C)F`, the result in assay [1] and in [2] was inactive.

Turning to `CC(=O)O[C@@]1(C)[C@@H](COC(=O)c2ccccc2)O[C@H](n2cnc3c(NC4CCC4)ncnc32)[C@]1(C)F`, the result in assay [1] and in assay [2] was inactive.

Turning to `CC(=O)O[C@@]1(C)[C@@H](COC(=O)c2ccccc2)O[C@@H](n2cnc3c(NC4CC4)ncnc32)[C@]1(C)F`, the 50% inhibitory concentration (IC50) in assay [3] was more than 100 µg/mL. The EC50 came out at 50 µg/mL (≈ 103 µM) in assay [4] and 20 µg/mL (≈ 41.4 µM) in assay [5].
